One series deals with T1, P2Y purinoceptor 14 (Mus musculus, UniProt Q9ESG6).
T1 sequence (Q9ESG6 whole entry): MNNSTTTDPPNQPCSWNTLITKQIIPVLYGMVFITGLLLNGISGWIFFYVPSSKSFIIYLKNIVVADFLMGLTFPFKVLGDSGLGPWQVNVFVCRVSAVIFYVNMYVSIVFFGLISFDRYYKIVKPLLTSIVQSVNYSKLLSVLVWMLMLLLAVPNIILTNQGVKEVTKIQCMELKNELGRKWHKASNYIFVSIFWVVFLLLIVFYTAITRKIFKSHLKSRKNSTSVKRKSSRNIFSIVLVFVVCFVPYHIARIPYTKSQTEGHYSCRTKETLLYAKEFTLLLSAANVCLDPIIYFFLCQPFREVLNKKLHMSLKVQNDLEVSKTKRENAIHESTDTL
Nature of the series: Antagonist activity at mouse P2Y14 receptor expressed in HEK293 cells assessed as calcium flux by FLIPR assay. The series is classed as functional, cell-based. A general note: Calcium flux is commonly read through the fluorescence of an indicator in the cells.

Series [1] can be described thus: Displacement of [3H]-UDP from chimpanzee P2Y14 receptor expressed in HEK293 cells. Type of series: cell-based, Pan troglodytes. On the technique in general: Displacement assays read how much labelled ligand stays bound in the presence of the test substance.
Series [2] can be described thus: Antagonist activity at chimpanzee P2Y14 receptor expressed in HEK293 cells assessed as calcium flux by FLIPR assay. Type of series: functional, cell-based. Particulars: Pan troglodytes.
The nature of series [3]: Cmax in C57BL/6 mouse at 50 mg/kg, po administered in 5% Tween-80. The arrangement: dose 50 mg/kg, route oral. Type of series: ADME, organism-based. Particulars: in vivo. The method, boiled down:
(§1)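 C57BL/6 mice were dosed orally at 50 mg/kg (one analog at 25 mg/kg) in 5% Tween-80. They were also dosed intravenously at 2 mg/kg in 60% PEG-200. Oral bioavailability, half-life and intrinsic clearance come from these dosings.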

For series [4], the system named is Mus musculus. Nature of the series: Drug metabolism in Mrp2 (-/-) mouse assessed as (2S,3S,4S,5R,6S)-6-(7-(4-fluoro-2,6-dimethylbenzyloxy)-4-(thiophen-3-yl)-2-naphthoyloxy)-3,4,5-trihydroxytetrahydro-2H-pyran-2-carboxylic acid recovery in bile at 2 mg/kg, po up to 24 hrs. The note with it: in vivo.
A short description of series [5]: Metabolic stability in C57BL/6 mouse Hepatocyte assessed as parent compound remaining at 20 uM after 2 hrs. The series is classed as ADME, cell-based. Particulars: hepatocytes, read-out: Stability. The method, boiled down:
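Hepatocytes were isolated from mouse liver by two-step perfusion with 50 U/mL collagenase. Compound was incubated with the hepatocytes for 2 h, and metabolic stability was read out as the percentage of parent drug remaining.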

The nature of series [6]: Half life in C57BL/6 mouse at 50 mg/kg, po and 2 mg/kg, iv. The series is classed as ADME, organism-based. The note with it: in vivo. The method, boiled down:
as §1

Series [7] can be described thus: Oral bioavailability in C57BL/6 mouse at 50 mg/kg, po administered in 5% Tween-80. Particulars: in vivo. The series is classed as ADME, organism-based. Summed up:
as §1

Series [8] relates to Mus musculus. Nature of the series: Intrinsic clearance in C57BL/6 mouse at 2 mg/kg, iv administered in 60% PEG-200. Type of series: ADME, organism-based. Also on record: dose 2 mg/kg, route intravenous. Particulars: in vivo. The method, boiled down:
as §1

Series [9] is described as follows: Cmax in C57BL/6 mouse at 25 mg/kg, po administered in 5% Tween-80. Type of series: ADME, organism-based. Also on record: dose 25 mg/kg, route oral. The note with it: in vivo. The method, boiled down:
as §1

Series [10] is described as follows: Oral bioavailability in C57BL/6 mouse at 25 mg/kg, po administered in 5% Tween-80. Type of series: ADME, organism-based. The note with it: in vivo. The method, boiled down:
as §1

Some results are limits rather than exact numbers.

This note sets out measurements from ChEMBL document CHEMBL1773017, “The identification of 4,7-disubstituted naphthoic acid derivatives as UDP-competitive antagonists of P2Y14” (Bioorg Med Chem Lett, 2011).

One may read the IC50 as the concentration that inhibits the measured activity by half. By Ki is commonly meant the dissociation constant of the complex between target and ligand, obtained from inhibition or displacement. `O=C(O)c1cc(-c2ccccc2)c2ccc(OCc3ccccc3)cc2c1`: the half-maximal inhibitory concentration (IC50) (on P2Y purinoceptor 14; in [2]) was 3500 nM each time. The molecule further returned an inhibition constant Ki in [1] of 160 nM.

Consider `COc1ccc2c(-c3ccccc3)cc(C(=O)O)cc2c1`, for which the inhibition constant (Ki) in [1] was 4000 nM.

As for `O=C(O)c1cc(-c2ccccc2)c2ccc(Oc3ccccc3)cc2c1`, the half-inhibitory concentration (IC50) on P2Y purinoceptor 14 amounted to 4900 nM; in series [2], 4100 nM. The Ki in series [1] was 1500 nM.

On to `O=C(O)c1ccc(COc2ccc3c(-c4ccccc4)cc(C(=O)O)cc3c2)cc1`, for which the IC50 on P2Y purinoceptor 14 is above 13000 nM; in series [2], above 40000 nM.

As to `O=C(O)c1cc(-c2ccccc2)c2ccc(OCc3c(Cl)cccc3Cl)cc2c1`, the figures for the IC50 (on P2Y purinoceptor 14; in [2]) were 190 nM and 91 nM, respectively. For the same molecule, the inhibition constant Ki in series [1] is 29 nM.

With `Cc1cccc(C)c1COc1ccc2c(-c3ccccc3)cc(C(=O)O)cc2c1`, the IC50 on P2Y purinoceptor 14 was determined as 110 nM; in [2], 41 nM. The affinity in [1], expressed as Ki, was 42 nM.

With `Cc1cccc(C)c1OCc1ccc2c(-c3ccccc3)cc(C(=O)O)cc2c1`, the results for the IC50 (on P2Y purinoceptor 14; in [2]) were 2100 nM and 1500 nM, respectively. The Ki in series [1] came to 340 nM.

Consider `Cc1cccc(C)c1COc1ccc2ccc(C(=O)O)cc2c1`, for which the concentration for half-maximal inhibition (IC50) is 13000 nM at P2Y purinoceptor 14 and 6500 nM in series [2].

As for `Cc1cccc(C)c1COc1ccc2c(OCc3ccccc3)cc(C(=O)O)cc2c1`, the concentration for half-maximal inhibition (IC50) at P2Y purinoceptor 14 is 110 nM; in [2], 89 nM. This molecule came in with a Ki in series [1] of 21 nM.

In the case of `Cc1cccc(C)c1COc1ccc2c(-c3ccsc3)cc(C(=O)O)cc2c1`, the IC50 on P2Y purinoceptor 14 came out at 26 nM; in series [2], 6 nM. Also, the Ki in series [1] came to 16 nM.

What is called Cmax is the maximum level reached in the sampled fluid or tissue. One may read the half-life as how long it takes for the measured level to halve. The low end stands for fast loss, the high end for slow loss. The molecule `Cc1cc(F)cc(C)c1COc1ccc2c(-c3ccsc3)cc(C(=O)O)cc2c1` gave a Cmax in [3] of 23 µM. In addition, the Activity with Mus musculus [4] was above 99%. Moreover, the IC50 at P2Y purinoceptor 14 stood at 14 nM; in series [2] it was 4 nM. The remaining at 2 h, 20 µM in [5] turned out to be 8%. The half-life in series [6] is 2.7 h. For the same molecule, in [7], the bioavailability is 12%. Moreover, the inhibition constant (Ki) in series [1] is 14 nM. Moreover, in the series with Mus musculus [8], the CL was determined as 7.1 mL/min/kg.

On to `O=C(O)c1cc(-c2ccsc2)c2ccc(-c3ccc(OC(F)(F)F)cc3)cc2c1`, for which the IC50 on P2Y purinoceptor 14 turned out to be 54 nM; in series [2], 14 nM. Moreover, the remaining at 2 h, 20 µM in series [5] came to 62%. In [6], this molecule gave a half-life of 1.1 h. The same molecule came in with a Ki in series [1] of 29 nM. The same molecule yielded a Cmax in [9] of 18 µM. In the series on Mus musculus [8], this molecule showed a CL of 18 mL/min/kg. Further, the bioavailability in series [10] worked out at 92%.

For the molecule `O=C(O)c1cc2cc(-c3ccc(OC(F)(F)F)cc3)ccc2c(-c2ccsc2)c1F`, the Cmax in series [3] is 89 µM. In addition, the IC50 on P2Y purinoceptor 14 came to 380 nM; in series [2], 110 nM. Besides, in series [5], the remaining at 2 h, 20 µM turned out to be 85%. In addition, in series [6], the half-life is 4.3 h. The bioavailability in series [7] came to 129%. For the same molecule, the Ki in series [1] was 110 nM. Besides, the CL with Mus musculus [8] turned out to be 3.3 mL/min/kg.

Regarding `O=C(O)c1cc2cc(-c3ccc(OC(F)(F)F)cc3)ccc2c(-c2ccsc2)c1O`, the Cmax in [3] stood at 34 µM. For the same molecule, the IC50 on P2Y purinoceptor 14 came out at 1300 nM; in series [2] it was 490 nM. Also, the remaining at 2 h, 20 µM in series [5] was 93%. The same molecule had a half-life in [6] of 13 h. For the same molecule, the affinity in [1] corresponds to a Ki of 170 nM. This molecule also came in with a CL in the series with Mus musculus [8] of 7.6 mL/min/kg.

The molecule `O=C(O)c1cc(-c2cscc2C(O)(C(F)(F)F)C(F)(F)F)c2ccc(-c3ccc(OC(F)(F)F)cc3)cc2c1` yielded a maximum concentration (Cmax) in series [3] of 37 µM. Further, the IC50 worked out at 350 nM at P2Y purinoceptor 14 and 91 nM in series [2]. Also, the remaining at 2 h, 20 µM in [5] came to 91%. In addition, the half-life in [6] is 4.1 h. Further, the bioavailability in [7] stood at 45%. The inhibitory constant (Ki) in series [1] turned out to be 54 nM. The same molecule showed a CL in the series with Mus musculus [8] of 1.9 mL/min/kg.

`CS(=O)(=O)c1cscc1-c1cc(C(=O)O)cc2cc(-c3ccc(OC(F)(F)F)cc3)ccc12` yielded a Cmax in [3] of 16 µM. Further, in series [5], the remaining at 2 h, 20 µM worked out at 16%. This molecule gave a half-life in series [6] of 3.2 h. The bioavailability in series [7] worked out at 4%. Also, the affinity in series [1], expressed as Ki, was 32 nM. The CL in the series on Mus musculus [8] is 3.7 mL/min/kg. The IC50 in series [2] was determined as 86 nM.

With `CS(=O)(=O)c1ccc(-c2cc(C(=O)O)cc3cc(-c4ccc(C(F)(F)F)cc4)ccc23)cc1`, the IC50 came to 20 nM at P2Y purinoceptor 14 and 7 nM in [2]. The molecule further gave an inhibition constant (Ki) in [1] of 7 nM.

As to `O=C(O)c1cc(-c2ccc(C(O)C(F)(F)F)cc2)c2ccc(-c3ccc(C(F)(F)F)cc3)cc2c1` (stereo not drawn), the values for the concentration for half-maximal inhibition (IC50) (on P2Y purinoceptor 14; in series [2]) were 13 nM and 5 nM, respectively. Further, affinity in series [1] was put at a Ki of 14 nM.

For the molecule `O=C(O)c1cc(-c2ccc([C@@H](O)C(F)(F)F)cc2)c2ccc(-c3ccc(C(F)(F)F)cc3)cc2c1`, the values for the concentration for half-maximal inhibition (IC50) (on P2Y purinoceptor 14; in series [2]) were 4 nM and 1 nM, respectively. Moreover, the Ki in series [1] came to 10 nM.

`O=C(O)c1cc(-c2ccc([C@H](O)C(F)(F)F)cc2)c2ccc(-c3ccc(C(F)(F)F)cc3)cc2c1`: the concentration for half-maximal inhibition (IC50) at P2Y purinoceptor 14 is 51 nM; in series [2], 11 nM. For the same molecule, the inhibition constant (Ki) in [1] is 21 nM.

As for `O=C(O)c1cc(-c2ccc([C@@H](O)C(F)F)cc2)c2ccc(-c3ccc(C(F)(F)F)cc3)cc2c1`, the Cmax in series [3] is 113 µM. The values for the 50% inhibitory concentration (IC50) (on P2Y purinoceptor 14; in [2]) were 8 nM and 1 nM, respectively. Further, the remaining at 2 h, 20 µM in [5] worked out at 39%. This molecule also gave a half-life in [6] of 3 h. The bioavailability in [7] worked out at 67%. Also, the inhibition constant Ki in [1] worked out at 4 nM. This molecule came in with a CL in the series with Mus musculus [8] of 1.6 mL/min/kg.
